Data: ChEMBL document CHEMBL3102810, “Alkylamino derivatives of pyrazinamide: synthesis and antimycobacterial evaluation” (Bioorg Med Chem Lett, 2014)
Activity calls are given as the source filed them. The calls are words filed in the database; no cut-off is given here.

How the values were obtained:
Pseudomonas aeruginosa = assay: Antibacterial activity against Pseudomonas aeruginosa CCM 1961 after 24 to 48 hrs by microdilution broth method; type: functional, organism-based
Summary of the method: (§1)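 Antibacterial screen with compound concentrations up to a highest level of 500 µM. Results expressed as MIC in µM.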

Pichia kudriavzevii = assay: Antifungal activity against Candida krusei E28 after 72 to 120 hrs by microdilution broth method; type: functional, organism-based
Mycobacterium avium [1] = assay: Antimycobacterial activity against pyrazinamide-resistant Mycobacterium avium CNCTC My 152/73 after 5 days by microplate alamar blue assay; type: functional; details: CNCTC My 152/73, 120 h
Summary of the method: (§2)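 Microplate alamar blue assay run at pH 5.6, using conditions optimized for pyrazinamide. Strains came from the Czech National Collection of Type Cultures. MIC was read in µg/mL and converted to µM using molecular weight.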

Enterococcus sp. = assay: Antibacterial activity against Enterococcus sp. J 14365/08 after 24 to 48 hrs by microdilution broth method; type: functional, organism-based; summary of the method: as §1
Klebsiella pneumoniae [2] = assay: Antibacterial activity against Klebsiella pneumoniae D 11750/08 after 24 to 48 hrs by microdilution broth method; type: functional, organism-based; summary of the method: as §1
HepG2 = assay: Cytotoxicity against human HepG2 cells after 24 hrs; type: cell-based; details: HepG2, 24 h
Summary of the method: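 HepG2 human liver cells; loss of viability measured by a colorimetric tetrazolium-reduction assay. IC50 derived from the toxicity curves. Where limited solubility in the culture medium capped the tested concentration, only an estimate of the toxic concentration was given.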

[3] = Selectivity index, ratio of IC50 for human HepG2 cells to MIC for Mycobacterium tuberculosis H37Rv CNCTC My 331/88; type: toxicity, cell-based; details: read-out: Selectivity Index
Summary of the method: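 HepG2 human liver cell viability was measured by a colorimetric tetrazolium-reduction assay, and IC50 was derived from the toxicity curves. MIC against M. tuberculosis H37Rv came from the alamar blue microplate assay at pH 5.6. SI = IC50/MIC, both in molar units.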

Aspergillus fumigatus = assay: Antifungal activity against Aspergillus fumigatus 231 after 72 to 120 hrs by microdilution broth method; type: functional, organism-based
Mycobacterium kansasii = assay: Antimycobacterial activity against pyrazinamide-resistant Mycobacterium kansasii CNCTC My 235/80 after 5 days by microplate alamar blue assay; type: functional; details: CNCTC My 235/80, 120 h; summary of the method: as §2
Candida tropicalis = assay: Antifungal activity against Candida tropicalis 156 after 72 to 120 hrs by microdilution broth method; type: functional, organism-based
Mycobacterium avium [4] = assay: Antimycobacterial activity against pyrazinamide-resistant Mycobacterium avium CNCTC My 80/72 after 5 days by microplate alamar blue assay; type: functional; details: CNCTC My 80/72, 120 h; summary of the method: as §2
Nakaseomyces glabratus = assay: Antifungal activity against Candida glabrata 20/I after 72 to 120 hrs by microdilution broth method; type: functional, organism-based
Trichosporon asahii = assay: Antifungal activity against Trichosporon asahii 1188 after 72 to 120 hrs by microdilution broth method; type: functional, organism-based
Escherichia coli = assay: Antibacterial activity against Escherichia coli CCM 4517 after 24 to 48 hrs by microdilution broth method; type: functional, organism-based; summary of the method: as §1
[5] = tested on: Staphylococcus epidermidis; assay: Antibacterial activity against Staphylococcus epidermidis H 6966/08 up to 500 uM after 24 to 48 hrs by microdilution broth method; type: functional, organism-based; summary of the method: as §1
[6] = tested on: Staphylococcus epidermidis; assay: Antibacterial activity against methicillin-resistant Staphylococcus epidermidis H 5996/08 after 24 to 48 hrs by microdilution broth method; type: functional, organism-based
Staphylococcus aureus = assay: Antibacterial activity against Staphylococcus aureus CCM 4516/08 after 24 to 48 hrs by microdilution broth method; type: functional, organism-based; summary of the method: as §1
[7] = tested on: Trichophyton mentagrophytes; assay: Antifungal activity against Trichophyton mentagrophytes after 72 to 120 hrs by microdilution broth method; type: functional, organism-based
Lichtheimia corymbifera = assay: Antifungal activity against Absidia corymbifera 272 after 72 to 120 hrs by microdilution broth method; type: functional, organism-based
[8] = tested on: Trichophyton mentagrophytes; assay: Antifungal activity against Trichophyton mentagrophytes 445 after 72 to 120 hrs by microdilution broth method; type: functional, organism-based
Candida albicans = assay: Antifungal activity against Candida albicans ATCC 44859 after 72 to 120 hrs by microdilution broth method; type: functional, organism-based
[9] = tested on: Mycobacterium tuberculosis; assay: Antimycobacterial activity against Mycobacterium tuberculosis H37Rv CNCTC My 331/88 after 5 days by microplate alamar blue assay; type: functional; details: H37Rv CNCTC My 331/88, 120 h; summary of the method: as §2
[10] = Lipophilicity, log K of the compound by HPLC analysis; type: physicochemical
[11] = tested on: Staphylococcus epidermidis; assay: Antibacterial activity against Staphylococcus epidermidis H 6966/08 after 48 hrs by microdilution broth method; type: functional; summary of the method: as §1
Klebsiella pneumoniae [12] = assay: Antibacterial activity against ESBL positive Klebsiella pneumoniae J 14368/08 after 24 to 48 hrs by microdilution broth method; type: functional, organism-based; summary of the method: as §1

SMILES | Activity (Pseudomonas aeruginosa) | Activity (Pichia kudriavzevii) | MIC (Mycobacterium avium [1]) | Activity (Enterococcus sp.) | Activity (Klebsiella pneumoniae [2]) | Activity (Aspergillus fumigatus) | MIC (Mycobacterium kansasii) | Activity (Candida tropicalis) | MIC (Mycobacterium avium [4]) | Activity (Nakaseomyces glabratus) | Activity (Trichosporon asahii) | Activity (Escherichia coli) | Activity [5] | Activity [6] | Activity (Staphylococcus aureus) | Activity [7] | Activity (Lichtheimia corymbifera) | Activity [8] | MIC [9] | log K [10] | also measured
CCCCCCCCNc1cnc(C(N)=O)cn1 | inactive | inactive | > 100 µg/mL | inactive | inactive | inactive | 25 µM | inactive | > 100 µg/mL | inactive | inactive | inactive | inactive | inactive | inactive | inactive | inactive | inactive | 25 µM | 0.693 | IC50 (HepG2): > 250 µM; selectivity ratio [3]: > 10; Activity (Candida albicans): inactive; Activity [11]: inactive; Activity (Klebsiella pneumoniae [12]): inactive
CCCCCCCCNc1cncc(C(N)=O)n1 | inactive | inactive | 100 µM | inactive | inactive | inactive | 100 µM | inactive | 100 µM | inactive | inactive | inactive | inactive | inactive | inactive | inactive | inactive | inactive | 6 µM | 0.6514 | IC50 (HepG2): 161 µM; selectivity ratio [3]: 25.8; Activity (Candida albicans): inactive; Activity [11]: inactive; Activity (Klebsiella pneumoniae [12]): inactive
CCNc1cncc(C(N)=O)n1 | inactive | inactive | > 100 µg/mL | inactive | inactive | inactive | > 100 µg/mL | inactive | > 100 µg/mL | inactive | inactive | inactive | inactive | inactive | inactive | inactive | inactive | inactive | > 100 µg/mL | -0.6318 | Activity (Candida albicans): inactive; Activity [11]: inactive; Activity (Klebsiella pneumoniae [12]): inactive
CCCCCNc1cncc(C(N)=O)n1 | inactive | inactive | > 100 µg/mL | inactive | inactive | inactive | > 100 µg/mL | inactive | > 100 µg/mL | inactive | inactive | inactive | inactive | inactive | inactive | inactive | inactive | inactive | 100 µg/mL | -0.0095 | Activity (Candida albicans): inactive; Activity [11]: inactive; Activity (Klebsiella pneumoniae [12]): inactive
NC(=O)c1cnc(N)cn1 | inactive | inactive | > 100 µg/mL | inactive | inactive | inactive | > 100 µg/mL | inactive | > 100 µg/mL | inactive | inactive | inactive | inactive | inactive | inactive | inactive | inactive | inactive | > 100 µg/mL | -0.7852 | Activity (Candida albicans): inactive; Activity [11]: inactive; Activity (Klebsiella pneumoniae [12]): inactive
CCCCNc1cnc(C(N)=O)cn1 | inactive | inactive | > 100 µg/mL | inactive | inactive | inactive | > 100 µg/mL | inactive | > 100 µg/mL | inactive | inactive | inactive | inactive | inactive | inactive | inactive | inactive | inactive | > 100 µg/mL | -0.191 | Activity (Candida albicans): inactive; Activity [11]: inactive; Activity (Klebsiella pneumoniae [12]): inactive
NC(=O)c1cnccn1 [PYRAZINAMIDE] |  |  | > 100 µg/mL |  |  |  | > 100 µg/mL |  | > 100 µg/mL |  |  |  |  |  |  |  |  |  | 102 µM | -0.6872 | IC50 (HepG2): > 10000 µM; selectivity ratio [3]: > 98.1
NC(=O)c1cncc(NCCCc2ccccc2)n1 | inactive | inactive | > 100 µg/mL | inactive | inactive | inactive | > 100 µg/mL | inactive | > 100 µg/mL | inactive | inactive | inactive | inactive | inactive | inactive | inactive | inactive | inactive | > 100 µg/mL | 0.0741 | Activity (Candida albicans): inactive; Activity [11]: inactive; Activity (Klebsiella pneumoniae [12]): inactive
CCCNc1cncc(C(N)=O)n1 | inactive | inactive | > 100 µg/mL | inactive | inactive | inactive | > 100 µg/mL | inactive | > 100 µg/mL | inactive | inactive | inactive | inactive | inactive | inactive | inactive | inactive | inactive | > 100 µg/mL | -0.4386 | Activity (Candida albicans): inactive; Activity [11]: inactive; Activity (Klebsiella pneumoniae [12]): inactive
CCNc1cnc(C(N)=O)cn1 | inactive | inactive | > 100 µg/mL | inactive | inactive | inactive | > 100 µg/mL | inactive | > 100 µg/mL | inactive | inactive | inactive | inactive | inactive | inactive | inactive | inactive | inactive | > 100 µg/mL | -0.552 | Activity (Candida albicans): inactive; Activity [11]: inactive; Activity (Klebsiella pneumoniae [12]): inactive
